Usually pIC50 stands for the IC50 on a negative log10 scale, so that one unit is a factor of ten. A low value points to a high IC50.

The values that follow come from article PMC8586590 (Bioactive Materials, 2021).

In one data set the test system is HepG2-luci cells. Description: Lung metastasis model. Conditions: after 30 days, i.v., 3 mg/kg HCPT equivalent, four injections, N=5. The class given is in vivo, Balb/c nude mice. The essentials: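 Balb/c nude mice (4–6 weeks, 20 ± 2 g) received 1 × 10⁶ HepG2-luci cells in 200 μL serum-free DMEM via the tail vein. Six days later (day 0) they were randomised into six groups of five and dosed i.v. at 3 mg/kg HCPT-equivalent on days 0, 3, 6 and 9. Study ended at day 30: lungs fixed in Bouin's for 24 h and photographed, then formalin-fixed paraffin sections stained with H&E.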

The test system of data set [1] is HepG2 3D multicellular spheroids. Description: Multicellular spheroid. It is filed as cell-based. Conditions: HepG2 MCSs, 100 μM, medium replaced every two days, 7 days, N=3. The essentials:
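HepG2 3D spheroids held in 100 μM formulation, with medium replaced every two days; drug-free medium served as control. Spheroid volume calculated as V = 4/3πr³ from the radius and expressed relative to each spheroid's day-0 volume. Mean ± SD, N = 3.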

The test system of a further data set is HepG2 cells. Description: Cell inhibition, MTT assay. As to conditions: Homo sapiens, HepG2, 48 h. The class given is cell-based. In general terms: Tetrazolium dyes change colour on reduction, which living cells bring about.
Data set [2] is classed as in vivo, Balb/c nude mice. As to conditions: i.v., 3 mg/kg HCPT-equivalent. The method in brief:
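Normal Balb/c nude mice (4–6 weeks, 16–19 g), six groups of five including saline, treated three times. Eye blood taken on days 1 and 5 after the third dose. For haematology, 300 μL into heparinised tubes; for biochemistry, 500 μL, centrifuged at 2500×g for 15 min and the supernatant used. Xenograft mice: body weight every three days and H&E of major organs at study end.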

pIC50: −log10 of the molar value.

Take `CC[C@@]1(O)C(=O)OCc2c1cc1n(c2=O)Cc2cc3cc(O)ccc3nc2-1` [HCPT, 10-hydroxycamptothecin]: in the data set on HepG2-luci cells, the “bioluminescence signal of HepG2-luci cells in the lung” value is reported as “the strongest”. Also, in data set [1], the “MCS volume relative to initial volume” value was “stable volume”. The negative-log IC50 (pIC50) with HepG2 cells is 6.08. Moreover, the “blood parameters RBC, WBC, HGB, PLT (hematotoxicity)” value in data set [2] (three times, N=5) is recorded as “deteriorated”. Moreover, the “body weight during treatment” value in data set [2] (tumor-bearing mice) is on record as “obvious weight loss”.
